Test results taken from ChEMBL document CHEMBL1817558, “Design, synthesis and antimicrobial activity of chiral 2-(substituted-hydroxyl)-3-(benzo[d]oxazol-5-yl)propanoic acid derivatives” (2011).
Values after ≈ are worked out from the molar mass of the structure shown.

Columns and labels:
Format in all cases: functional
Escherichia coli = test: Antibacterial activity against Escherichia coli ATCC 11303 after 24 hrs by NCCLS M7-A6 broth dilution method; details: ATCC 11303, 24 h
Procedure, shortened: (§1)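 Broth microdilution MIC per NCCLS. The 4 mg/mL DMSO stock was diluted in Mueller-Hinton broth with inoculum at 10^5 CFU/mL. Twofold serial dilutions gave final concentrations of 200 to 0.39 µg/mL. Incubation was 24 h at 37 °C, and cultures were streaked on plates to check clarity. MIC was the lowest concentration giving a clear well. Controls were medium-only and DMSO-only inoculated broth.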

Staphylococcus aureus [1] = test: Antibacterial activity against Staphylococcus aureus ATCC 10832 after 24 hrs by NCCLS M7-A6 broth dilution method; details: ATCC 10832, 24 h
Procedure, shortened: (§2)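 96-well microtitre broth dilution in Mueller-Hinton broth, inoculum 10^5 CFU/mL. Compounds dissolved in DMSO at 4 mg/mL, then twofold serial dilution giving final 200 down to 0.39 µg/mL. Incubated 24 h at 37 °C. Cultures streaked on plates to check clarity; MIC taken as lowest concentration leaving the well clear. DMSO-only solvent control run at matching dilutions.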

Staphylococcus aureus [2] = test: Antibacterial activity against methicillin-resistant Staphylococcus aureus ATCC 700699 after 24 hrs by NCCLS M7-A6 broth dilution method; details: ATCC 700699, 24 h; procedure, shortened: as §2
Bacillus subtilis = test: Antibacterial activity against Bacillus subtilis ATCC 33712 after 24 hrs by NCCLS M7-A6 broth dilution method; details: ATCC 33712, 24 h; procedure, shortened: as §1
Candida albicans = test: microbe, parasite or virus in culture; details: ATCC 10231, 24 h

| Structure (SMILES) | MIC (Escherichia coli) [µg/mL] | MIC (Staphylococcus aureus [1]) [µg/mL] | MIC (Staphylococcus aureus [2]) [µg/mL] | MIC (Bacillus subtilis) [µg/mL] | MIC (Candida albicans) [µg/mL] |
| --- | --- | --- | --- | --- | --- |
| Cc1oc(-c2ccccc2)nc1CCCc1nc2cc(C[C@H](Oc3ccc(OCc4ccccc4)cc3)C(=O)O)ccc2o1 | 6.25 (≈ 10.6 µM) | 1.56 (≈ 2.65 µM) | 1.56 (≈ 2.65 µM) | 1.56 (≈ 2.65 µM) | > 200 |
| COC(=O)[C@H](Cc1ccc2oc(CCCc3nc(-c4ccccc4)oc3C)nc2c1)Oc1ccc(-c2ccccc2)cc1 | > 200 | > 200 | > 200 | > 200 | > 200 |
| CC(=O)c1ccc(O[C@@H](Cc2ccc3oc(CCCc4nc(-c5ccccc5)oc4C)nc3c2)C(=O)O)cc1 | > 200 | 100 (≈ 191 µM) | 100 (≈ 191 µM) | > 200 | > 200 |
| Cc1oc(-c2ccccc2)nc1CCCc1nc2cc(C[C@H](Oc3cc(F)c(F)c(F)c3)C(=O)O)ccc2o1 | 25 (≈ 46.6 µM) | 12.5 (≈ 23.3 µM) | 6.25 (≈ 11.6 µM) | 6.25 (≈ 11.6 µM) | > 200 |
| Cc1oc(-c2ccccc2)nc1CCCc1nc2cc(C[C@H](Oc3cccc4ncccc34)C(=O)O)ccc2o1 | 200 (≈ 375 µM) | 25 (≈ 46.9 µM) | 25 (≈ 46.9 µM) | 50 (≈ 93.7 µM) | > 200 |
| Clc1ccc(COC(Cn2ccnc2)c2ccc(Cl)cc2Cl)c(Cl)c1.O=[N+]([O-])O (stereo not drawn) [MICONAZOLE NITRATE] | – | – | – | – | 1.56 |
| CO/N=C(\C(=O)N[C@@H]1C(=O)N2C(C(=O)O)=C(COC(C)=O)CS[C@H]12)c1csc(N)n1 [CEFOTAXIME] | 200 (≈ 439 µM) | 3.12 (≈ 6.85 µM) | 3.12 (≈ 6.85 µM) | 0.78 (≈ 1.71 µM) | – |
| Cc1oc(-c2ccccc2)nc1CCCc1nc2cc(C[C@H](Oc3cccc(F)c3)C(=O)O)ccc2o1 | 50 (≈ 99.9 µM) | 12.5 (≈ 25 µM) | 12.5 (≈ 25 µM) | 25 (≈ 49.9 µM) | > 200 |
| Cc1oc(-c2ccccc2)nc1CCCc1nc2cc(C[C@H](Oc3ccc(Cl)cc3)C(=O)O)ccc2o1 | 25 (≈ 48.4 µM) | 6.25 (≈ 12.1 µM) | 6.25 (≈ 12.1 µM) | 12.5 (≈ 24.2 µM) | > 200 |
| Cc1oc(-c2ccccc2)nc1CCCc1nc2cc(C[C@H](Oc3ccc(I)cc3)C(=O)O)ccc2o1 | 12.5 (≈ 20.5 µM) | 1.56 (≈ 2.56 µM) | 1.56 (≈ 2.56 µM) | 6.25 (≈ 10.3 µM) | > 200 |
| CC1=C(C(=O)O)N2C(=O)[C@@H](NC(=O)[C@H](N)C3=CCC=CC3)[C@H]2SC1 [CEPHRADINE] | 25 (≈ 71.5 µM) | 25 (≈ 71.5 µM) | 50 (≈ 143 µM) | 50 (≈ 143 µM) | – |
| Cc1oc(-c2ccccc2)nc1CCCc1nc2cc(C[C@H](Oc3ccc(-c4ccccc4)cc3)C(=O)O)ccc2o1 | 3.12 (≈ 5.59 µM) | 1.56 (≈ 2.79 µM) | 1.56 (≈ 2.79 µM) | 3.12 (≈ 5.59 µM) | > 200 |
| CC(C)(O/N=C(\C(=O)N[C@@H]1C(=O)N2C(C(=O)[O-])=C(C[n+]3ccccc3)CS[C@H]12)c1csc(N)n1)C(=O)O [CEFTAZIDIME] | 200 (≈ 366 µM) | 0.78 (≈ 1.43 µM) | 12.5 (≈ 22.9 µM) | 6.25 (≈ 11.4 µM) | – |
| Cc1oc(-c2ccccc2)nc1CCCc1nc2cc(C[C@@H](Oc3ccc(OCc4ccccc4)cc3)C(=O)O)ccc2o1 | 25 (≈ 42.5 µM) | 25 (≈ 42.5 µM) | 25 (≈ 42.5 µM) | 12.5 (≈ 21.2 µM) | > 200 |
| Cc1oc(-c2ccccc2)nc1CCCc1nc2cc(C[C@H](Oc3ccc(Br)cc3)C(=O)O)ccc2o1 | 12.5 (≈ 22.3 µM) | 3.12 (≈ 5.56 µM) | 3.12 (≈ 5.56 µM) | 6.25 (≈ 11.1 µM) | > 200 |
| Cc1oc(-c2ccccc2)nc1CCCc1nc2cc(C[C@@H](Oc3ccc(-c4ccccc4)cc3)C(=O)O)ccc2o1 | 12.5 (≈ 22.4 µM) | 12.5 (≈ 22.4 µM) | 6.25 (≈ 11.2 µM) | 6.25 (≈ 11.2 µM) | > 200 |
| Cc1oc(-c2ccccc2)nc1CCCc1nc2cc(C[C@H](OC(C)C)C(=O)O)ccc2o1 | 200 (≈ 446 µM) | 50 (≈ 111 µM) | 50 (≈ 111 µM) | 50 (≈ 111 µM) | > 200 |

| Structure (SMILES) | MIC (Escherichia coli) [µg/mL] | MIC (Staphylococcus aureus [1]) [µg/mL] | MIC (Staphylococcus aureus [2]) [µg/mL] | MIC (Bacillus subtilis) [µg/mL] | MIC (Candida albicans) [µg/mL] |
| --- | --- | --- | --- | --- | --- |
| Cc1oc(-c2ccccc2)nc1CCCc1nc2cc(C[C@H](Oc3ccc(C(F)(F)F)cc3)C(=O)O)ccc2o1 | 12.5 (≈ 22.7 µM) | 1.56 (≈ 2.83 µM) | 1.56 (≈ 2.83 µM) | 6.25 (≈ 11.4 µM) | > 200 |
| Cc1oc(-c2ccccc2)nc1CCCc1nc2cc(C[C@H](Oc3ccc(Cl)cc3Cl)C(=O)O)ccc2o1 | 6.25 (≈ 11.3 µM) | 3.12 (≈ 5.66 µM) | 1.56 (≈ 2.83 µM) | 3.12 (≈ 5.66 µM) | > 200 |
| Cc1oc(-c2ccccc2)nc1CCCc1nc2cc(C[C@H](Oc3ccccc3Br)C(=O)O)ccc2o1 | 50 (≈ 89.1 µM) | 25 (≈ 44.5 µM) | 25 (≈ 44.5 µM) | 50 (≈ 89.1 µM) | > 200 |
| Cc1oc(-c2ccccc2)nc1CCCc1nc2cc(C[C@H](Oc3ccc(C#N)cc3)C(=O)O)ccc2o1 | 200 (≈ 394 µM) | 50 (≈ 98.5 µM) | 50 (≈ 98.5 µM) | 50 (≈ 98.5 µM) | > 200 |
| Cc1oc(-c2ccccc2)nc1CCCc1nc2cc(C[C@H](Oc3cccnc3)C(=O)O)ccc2o1 | > 200 | 200 (≈ 414 µM) | 200 (≈ 414 µM) | > 200 | > 200 |
| Cc1oc(-c2ccccc2)nc1CCCc1nc2cc(C[C@H](Oc3ccc(C(C)(C)C)cc3)C(=O)O)ccc2o1 | 3.12 (≈ 5.79 µM) | 1.56 (≈ 2.9 µM) | 1.56 (≈ 2.9 µM) | 3.12 (≈ 5.79 µM) | > 200 |
| CC1(C)S[C@@H]2[C@H](NC(=O)Cc3ccccc3)C(=O)N2[C@H]1C(=O)[O-].[Na+] [PENICILLIN G SODIUM] | 0.78 | 3.12 | 3.12 | < 0.39 | – |
| Cc1oc(-c2ccccc2)nc1CCCc1nc2cc(C[C@H](Oc3ccc(F)cc3)C(=O)O)ccc2o1 | 50 (≈ 99.9 µM) | 12.5 (≈ 25 µM) | 12.5 (≈ 25 µM) | 25 (≈ 49.9 µM) | > 200 |
| Cc1oc(-c2ccccc2)nc1CCCc1nc2cc(C[C@@H](Oc3ccc(C(C)(C)C)cc3)C(=O)O)ccc2o1 | 25 (≈ 46.4 µM) | 12.5 (≈ 23.2 µM) | 12.5 (≈ 23.2 µM) | 12.5 (≈ 23.2 µM) | > 200 |
| Cc1ccc(O[C@@H](Cc2ccc3oc(CCCc4nc(-c5ccccc5)oc4C)nc3c2)C(=O)O)cc1 | 50 (≈ 101 µM) | 25 (≈ 50.3 µM) | 12.5 (≈ 25.2 µM) | 50 (≈ 101 µM) | > 200 |
| COc1ccc(O[C@@H](Cc2ccc3oc(CCCc4nc(-c5ccccc5)oc4C)nc3c2)C(=O)O)cc1 | 100 (≈ 195 µM) | 25 (≈ 48.8 µM) | 25 (≈ 48.8 µM) | 50 (≈ 97.5 µM) | > 200 |
| Cc1oc(-c2ccccc2)nc1CCCc1nc2cc(C[C@H](Oc3ccccc3)C(=O)O)ccc2o1 | 100 (≈ 207 µM) | 25 (≈ 51.8 µM) | 25 (≈ 51.8 µM) | 25 (≈ 51.8 µM) | > 200 |
| Cc1oc(-c2ccccc2)nc1CCCc1nc2cc(C[C@@H](Oc3ccc(C(F)(F)F)cc3)C(=O)O)ccc2o1 | 25 (≈ 45.4 µM) | 12.5 (≈ 22.7 µM) | 6.25 (≈ 11.4 µM) | 12.5 (≈ 22.7 µM) | > 200 |
| CO[C@@H](Cc1ccc2oc(CCCc3nc(-c4ccccc4)oc3C)nc2c1)C(=O)O | > 200 | 200 (≈ 476 µM) | 100 (≈ 238 µM) | 200 (≈ 476 µM) | > 200 |
| CC(=O)N1CCN(c2ccc(OCC3COC(Cn4ccnc4)(c4ccc(Cl)cc4Cl)O3)cc2)CC1 (stereo not drawn) [KETOCONAZOLE] | – | – | – | – | < 0.39 |
| Cc1oc(-c2ccccc2)nc1CCCc1nc2cc(C[C@H](Oc3cccc(I)c3)C(=O)O)ccc2o1 | 25 (≈ 41.1 µM) | 3.12 (≈ 5.13 µM) | 1.56 (≈ 2.56 µM) | 12.5 (≈ 20.5 µM) | > 200 |
